# ChEMBL document CHEMBL1255501, “Heteroresistance of Cryptococcus gattii to fluconazole” (2010)
# Active and inactive are the calls of the source. The rule behind the calls is not given here.
# Key:
# [1] = tested on: Cryptococcus gattii species complex; test: Antimicrobial activity against Cryptococcus gattii serotype B isolate NIH409 assessed as concentration required for heteroresistance; type: functional, Cryptococcus bacillisporus
# Outline: (§1)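 Fluconazole spot test: 10-fold serial dilutions of each single-colony-purified strain spotted on YPD agar alone and YPD agar with fluconazole at 4 to 128 μg/ml. The level of heteroresistance to fluconazole (LHF) is the lowest drug concentration at which minor resistant subpopulations emerge within the spot.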
# [2] = tested on: Cryptococcus gattii species complex; test: Antimicrobial activity against Cryptococcus gattii serotype B isolate RB-3 assessed as concentration required for heteroresistance; type: functional, Cryptococcus bacillisporus
# [3] = tested on: Cryptococcus gattii species complex; test: Antimicrobial activity against Cryptococcus gattii serotype B isolate NIH367 assessed as heteroresistant isolates at 2 ug/ml; type: functional, Cryptococcus bacillisporus
# Outline: (§2)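 Population analysis: cells suspended in sterile saline at 1 × 10³ to 4 × 10³ CFU/ml and plated on plain YPD agar or YPD agar with various fluconazole concentrations. Plates incubated at 30°C for 72 h. The resistant subpopulation at each concentration is recorded as a percentage of the population.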
# [4] = tested on: Cryptococcus gattii species complex; test: Antimicrobial activity against Cryptococcus gattii serotype B isolate B5788 assessed as heteroresistant isolates at 8 ug/ml; type: functional, Cryptococcus bacillisporus; outline: as §2
# [5] = tested on: Cryptococcus gattii species complex; test: Antimicrobial activity against Cryptococcus gattii serotype C isolate NIH139 assessed as concentration required for heteroresistance; type: functional, Cryptococcus bacillisporus
# [6] = tested on: Cryptococcus deuterogattii; test: Antimicrobial activity against Cryptococcus gattii serotype B isolate NIH444 assessed as heteroresistant isolates at 2 ug/ml; type: functional, Cryptococcus bacillisporus; outline: as §2
# [7] = tested on: Cryptococcus gattii species complex; test: Antimicrobial activity against Cryptococcus gattii serotype B isolate RAM15 assessed as heteroresistant isolates at 16 ug/ml; type: functional, Cryptococcus bacillisporus
# Outline: (§3)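 Population analysis: saline cell suspensions (1 × 103 to 4 × 10^3 CFU/ml) plated on plain YPD agar or YPD agar with various fluconazole concentrations; growth recorded after 72 h at 30°C; percentage of resistant subpopulation at each drug level calculated relative to drug-free plate growth.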
# [8] = tested on: Cryptococcus gattii species complex; test: Antimicrobial activity against Cryptococcus gattii serotype B isolate NIH535 assessed as concentration required for heteroresistance; type: functional, Cryptococcus bacillisporus; outline: as §1
# [9] = tested on: Cryptococcus gattii species complex; test: Antimicrobial activity against Cryptococcus gattii serotype B isolate NIH754 assessed as heteroresistant isolates at 2 ug/ml; type: functional, Cryptococcus bacillisporus; outline: as §2
# [10] = tested on: Cryptococcus gattii species complex; test: Antimicrobial activity against Cryptococcus gattii serotype B isolate VPB571-058 assessed as concentration required for heteroresistance; type: functional, Cryptococcus bacillisporus
# [11] = tested on: Cryptococcus gattii species complex; test: Antimicrobial activity against Cryptococcus gattii serotype B isolate NIH184 assessed as concentration required for heteroresistance; type: functional, Cryptococcus bacillisporus; outline: as §1
# [12] = tested on: Cryptococcus gattii species complex; test: Antimicrobial activity against Cryptococcus gattii serotype C isolate NIH18 assessed as heteroresistant isolates at 4 ug/ml; type: functional, Cryptococcus bacillisporus; outline: as §3
# [13] = tested on: Cryptococcus gattii species complex; test: Antimicrobial activity against Cryptococcus gattii serotype C isolate NIH257 assessed as heteroresistant isolates at 2 ug/ml; type: functional, Cryptococcus bacillisporus
# Outline: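 Cell suspensions of 1 × 10^3 to 4 × 10^3 CFU/ml were made in sterile saline and plated on plain YPD agar or YPD agar with various fluconazole concentrations. Plates were incubated at 30°C for 72 h, and the percentage of resistant subpopulation emerging was recorded.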
# [14] = tested on: Cryptococcus gattii species complex; test: Antimicrobial activity against Cryptococcus gattii serotype B isolate NIH184 assessed as heteroresistant isolates at 16 ug/ml; type: functional, Cryptococcus bacillisporus; outline: as §2
# [15] = tested on: Cryptococcus gattii species complex; test: Antimicrobial activity against Cryptococcus gattii serotype C isolate NIH178 assessed as concentration required for heteroresistance; type: functional, Cryptococcus bacillisporus
# [16] = tested on: Cryptococcus gattii species complex; test: Antimicrobial activity against Cryptococcus gattii serotype B isolate NIH190 assessed as heteroresistant isolates at 2 ug/ml; type: functional, Cryptococcus bacillisporus; outline: as §2
# [17] = tested on: Cryptococcus gattii species complex; test: Antimicrobial activity against Cryptococcus gattii serotype C isolate H0058-1-1941 assessed as heteroresistant isolates at 8 ug/ml; type: functional, Cryptococcus bacillisporus; outline: as §3
# [18] = tested on: Cryptococcus gattii species complex; test: Antimicrobial activity against Cryptococcus gattii serotype B isolate RB-4 assessed as concentration required for heteroresistance; type: functional, Cryptococcus bacillisporus
# [19] = tested on: Cryptococcus gattii species complex; test: Antimicrobial activity against Cryptococcus gattii serotype C isolate NIH187 assessed as concentration required for heteroresistance; type: functional, Cryptococcus bacillisporus
# [20] = tested on: Cryptococcus gattii species complex; test: Antimicrobial activity against Cryptococcus gattii serotype C isolate H0058-1-818 assessed as heteroresistant isolates at 32 ug/ml; type: functional, Cryptococcus bacillisporus; outline: as §3
# [21] = tested on: Cryptococcus gattii species complex; test: Antimicrobial activity against Cryptococcus gattii serotype B isolate RB14 assessed as heteroresistant isolates at 32 ug/ml; type: functional, Cryptococcus bacillisporus; outline: as §3
# [22] = tested on: Cryptococcus gattii species complex; test: Antimicrobial activity against Cryptococcus gattii serotype B isolate NIH771 assessed as concentration required for heteroresistance; type: functional, Cryptococcus bacillisporus; outline: as §1
# [23] = tested on: Cryptococcus gattii species complex; test: Antimicrobial activity against Cryptococcus gattii serotype B isolate RB22 assessed as heteroresistant isolates at 2 ug/ml; type: functional, Cryptococcus bacillisporus; outline: as §3
# [24] = tested on: Cryptococcus bacillisporus; test: Antimicrobial activity against Cryptococcus gattii serotype C isolate NIH191 assessed as concentration required for heteroresistance; type: functional
# [25] = tested on: Cryptococcus gattii species complex; test: Antimicrobial activity against Cryptococcus gattii serotype B isolate RAM002 assessed as heteroresistant isolates at 4 ug/ml; type: functional, Cryptococcus bacillisporus; outline: as §3
# [26] = tested on: Cryptococcus gattii species complex; test: Antimicrobial activity against Cryptococcus gattii serotype C isolate NIH298 assessed as concentration required for heteroresistance; type: functional, Cryptococcus bacillisporus
# Outline: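 […] on YPD agar at 4 to 128 μg/ml. The lowest drug concentration at which minor resistant subpopulations emerged within the patch was scored as the strain's level of heteroresistance.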
# [27] = tested on: Cryptococcus gattii species complex; test: Antimicrobial activity against Cryptococcus gattii serotype B isolate NIH281 assessed as concentration required for heteroresistance; type: functional, Cryptococcus bacillisporus; outline: as §1
# [28] = tested on: Cryptococcus deuterogattii; test: Antimicrobial activity against Cryptococcus gattii serotype B isolate NIH444 assessed as heteroresistant isolates at 32 ug/ml; type: functional, Cryptococcus bacillisporus; outline: as §2
# [29] = tested on: Cryptococcus gattii species complex; test: Antimicrobial activity against Cryptococcus gattii serotype B isolate RAM-005 assessed as concentration required for heteroresistance; type: functional, Cryptococcus bacillisporus
# [30] = tested on: Cryptococcus gattii species complex; test: Antimicrobial activity against fluconazole-resistant Cryptococcus gattii serotype B isolate RB14 at 256 ug/ml; type: functional, organism-based; settings: Cryptococcus bacillisporus
# [31] = tested on: Cryptococcus gattii species complex; test: Antimicrobial activity against Cryptococcus gattii serotype B isolate RAM15 assessed as heteroresistant isolates at 32 ug/ml; type: functional, Cryptococcus bacillisporus; outline: as §3
# [32] = tested on: Cryptococcus gattii species complex; test: Antimicrobial activity against Cryptococcus gattii serotype B isolate RB-9 assessed as concentration required for heteroresistance; type: functional, Cryptococcus bacillisporus
# [33] = tested on: Cryptococcus gattii species complex; test: Antimicrobial activity against Cryptococcus gattii serotype C isolate H0058-1-818 assessed as heteroresistant isolates at 2 ug/ml; type: functional, Cryptococcus bacillisporus; outline: as §3
# [34] = tested on: Cryptococcus gattii species complex; test: Antimicrobial activity against Cryptococcus gattii serotype B isolate NIH184 assessed as heteroresistant isolates at 8 ug/ml; type: functional, Cryptococcus bacillisporus; outline: as §2
# [35] = tested on: Cryptococcus gattii species complex; test: Antimicrobial activity against Cryptococcus gattii serotype B isolate B3939 assessed as heteroresistant isolates at 4 ug/ml; type: functional, Cryptococcus bacillisporus; outline: as §2
# [36] = tested on: Cryptococcus gattii species complex; test: Antimicrobial activity against Cryptococcus gattii serotype B isolate B5765 assessed as heteroresistant isolates at 8 ug/ml; type: functional, Cryptococcus bacillisporus; outline: as §2
# [37] = tested on: Cryptococcus gattii species complex; test: Antimicrobial activity against Cryptococcus gattii serotype B isolate NIH189 assessed as heteroresistant isolates at 8 ug/ml; type: functional, Cryptococcus bacillisporus; outline: as §2
# [38] = tested on: Cryptococcus gattii species complex; test: Antimicrobial activity against Cryptococcus gattii serotype B isolate NIH200 assessed as heteroresistant isolates at 4 ug/ml; type: functional, Cryptococcus bacillisporus; outline: as §2
# [39] = tested on: Cryptococcus gattii species complex; test: Antimicrobial activity against Cryptococcus gattii serotype B isolate NIH367 assessed as heteroresistant isolates at 16 ug/ml; type: functional, Cryptococcus bacillisporus; outline: as §2
# [40] = tested on: Cryptococcus gattii species complex; test: Antimicrobial activity against Cryptococcus gattii serotype C isolate H0058-1-2023 assessed as concentration required for heteroresistance; type: functional, Cryptococcus bacillisporus
# [41] = tested on: Cryptococcus gattii species complex; test: Antimicrobial activity against Cryptococcus gattii serotype B isolate NIH771 assessed as heteroresistant isolates at 2 ug/ml; type: functional, Cryptococcus bacillisporus; outline: as §2
# [42] = tested on: Cryptococcus gattii species complex; test: Antimicrobial activity against Cryptococcus gattii serotype B isolate RB-33 assessed as concentration required for heteroresistance; type: functional, Cryptococcus bacillisporus
# [43] = tested on: Cryptococcus gattii species complex; test: Antimicrobial activity against Cryptococcus gattii serotype B isolate B4506 assessed as heteroresistant isolates at 2 ug/ml; type: functional, Cryptococcus bacillisporus; outline: as §2
smiles,measurement,setting,value
OC(Cn1cncn1)(Cn1cncn1)c1ccc(F)cc1F [FLUCONAZOLE],Activity,[1],32 µg/mL
same,Activity,[2],8 µg/mL
same,Activity,[3],100%
same,Activity,[4],5.7%
same,Activity,[5],32 µg/mL
same,Activity,[6],100%
same,Activity,[7],100%
same,Activity,[8],4 µg/mL
same,Activity,[9],100%
same,Activity,[10],32 µg/mL
same,Activity,[11],16 µg/mL
same,Activity,[12],100%
same,Activity,[13],100%
same,Activity,[14],35%
same,Activity,[15],32 µg/mL
same,Activity,[16],100%
same,Activity,[17],100%
same,Activity,[18],32 µg/mL
same,Activity,[19],32 µg/mL
same,Activity,[20],16%
same,Activity,[21],0.8%
same,Activity,[22],32 µg/mL
same,Activity,[23],100%
same,Activity,[24],32 µg/mL
same,Activity,[25],100%
same,Activity,[26],32 µg/mL
same,Activity,[27],4 µg/mL
same,Activity,[28],0.5%
same,Activity,[29],32 µg/mL
same,Activity,[30],inactive
same,Activity,[31],10%
same,Activity,[32],32 µg/mL
same,Activity,[33],100%
same,Activity,[34],100%
same,Activity,[35],100%
same,Activity,[36],100%
same,Activity,[37],100%
same,Activity,[38],0.1%
same,Activity,[39],9%
same,Activity,[40],32 µg/mL
same,Activity,[41],100%
same,Activity,[42],32 µg/mL
same,Activity,[43],100%
